Values after ≈ are worked out from the molar mass of the structure shown.
Tests used:
Type in all cases: functional
[1] = test system: Streptococcus pneumoniae; experiment: Antimicrobial activity against Streptococcus pneumoniae isolate 3791 by agar dilution method
In short: (§1)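 Agar dilution MIC on Mueller-Hinton agar with 5% sheep blood, inocula 10^4 CFU/spot; amoxicillin-clavulanate combined 1:2; S. pneumoniae ATCC 49619 quality control each run.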

[2] = test system: Streptococcus pneumoniae; experiment: Antimicrobial activity against Streptococcus pneumoniae isolate 3260 by agar dilution method
[3] = test system: Streptococcus pneumoniae; experiment: Antimicrobial activity against Streptococcus pneumoniae 10 by time-kill analysis
In short: (§2)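 Time-kill in cation-adjusted Mueller-Hinton broth with 5% lysed horse blood; inocula 5 × 105 to 5 × 10^6 CFU/ml; drugs at MIC, 2× and 4× MIC; 35°C shaking water bath; viable counts at 0, 3, 6, 12, 24 h. Bactericidal = ≥3 log10 CFU/ml (99.9%) drop from original inoculum; 90%/99%/99.9% killing scored per strain.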

[4] = test system: Streptococcus pneumoniae; experiment: Antimicrobial activity against Streptococcus pneumoniae isolate 1424 by agar dilution method; in short: as §1
[5] = test system: Streptococcus pneumoniae; experiment: Antimicrobial activity against Streptococcus pneumoniae isolate 37 by agar dilution method; in short: as §1
[6] = test system: Streptococcus pneumoniae; experiment: Antimicrobial activity against Streptococcus pneumoniae isolate 4755 by agar dilution method; in short: as §1
[7] = test system: Streptococcus pneumoniae; experiment: Antimicrobial activity against Streptococcus pneumoniae isolate 1055 by agar dilution method
[8] = test system: Streptococcus pneumoniae; experiment: Antimicrobial activity against Streptococcus pneumoniae isolate 2880 by agar dilution method; in short: as §1
[9] = test system: Streptococcus pneumoniae; experiment: Antimicrobial activity against Streptococcus pneumoniae isolate 1394 by agar dilution method
[10] = test system: Streptococcus pneumoniae; experiment: Antimicrobial activity against Streptococcus pneumoniae isolate 3275 by agar dilution method; in short: as §1
[11] = test system: Streptococcus pneumoniae; experiment: Antimicrobial activity against penicillin-resistant Streptococcus pneumoniae by agar dilution method; in short: as §1
[12] = test system: Streptococcus pneumoniae; experiment: Antimicrobial activity against Streptococcus pneumoniae isolate 3263 by agar dilution method
[13] = test system: Streptococcus pneumoniae; experiment: Antimicrobial activity against Streptococcus pneumoniae 1 by time-kill analysis
In short: as §2, with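 “12 and” for “12,”, “if” for “=”, “reduction” for “drop”, “90% and 99%” for “90%/99%/99.9%”, “also scored.” for “scored per strain.”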

[14] = test system: Streptococcus pneumoniae; experiment: Antimicrobial activity against Streptococcus pneumoniae isolate 2617 by agar dilution method; in short: as §1
[15] = test system: Streptococcus pneumoniae; experiment: Antimicrobial activity against Streptococcus pneumoniae 11 by time-kill analysis; in short: as §2
[16] = test system: Streptococcus pneumoniae; experiment: Antimicrobial activity against Streptococcus pneumoniae 12 by time-kill analysis; in short: as §2
[17] = test system: Streptococcus pneumoniae; experiment: Antimicrobial activity against Streptococcus pneumoniae 8 by time-kill analysis; in short: as §2
[18] = test system: Streptococcus pneumoniae; experiment: Antimicrobial activity against Streptococcus pneumoniae isolate 4747 by agar dilution method; in short: as §1
[19] = test system: Streptococcus pneumoniae; experiment: Antimicrobial activity against penicillin-intermediate Streptococcus pneumoniae by agar dilution method
[20] = test system: Streptococcus pneumoniae; experiment: Antimicrobial activity against Streptococcus pneumoniae 6 by time-kill analysis; in short: as §2
[21] = test system: Streptococcus pneumoniae; experiment: Antimicrobial activity against Streptococcus pneumoniae isolate 3282 by agar dilution method
[22] = test system: Streptococcus pneumoniae; experiment: Antimicrobial activity against Streptococcus pneumoniae isolate 1146 by agar dilution method; in short: as §1
[23] = test system: Streptococcus pneumoniae; experiment: Antimicrobial activity against Streptococcus pneumoniae isolate 3455 by agar dilution method
[24] = test system: Streptococcus pneumoniae; experiment: Antimicrobial activity against Streptococcus pneumoniae 4 by time-kill analysis; in short: as §2
[25] = test system: Streptococcus pneumoniae; experiment: Antimicrobial activity against Streptococcus pneumoniae isolate 2686 by agar dilution method; in short: as §1
[26] = test system: Streptococcus pneumoniae; experiment: Antimicrobial activity against Streptococcus pneumoniae 3 by time-kill analysis; in short: as §2
[27] = test system: Streptococcus pneumoniae; experiment: Antimicrobial activity against Streptococcus pneumoniae isolate 3374 by agar dilution method; in short: as §1
[28] = test system: Streptococcus pneumoniae; experiment: Antimicrobial activity against Streptococcus pneumoniae isolate 3481 by agar dilution method; in short: as §1
[29] = test system: Streptococcus pneumoniae; experiment: Antimicrobial activity against Streptococcus pneumoniae isolate 1147 by agar dilution method; in short: as §1
[30] = test system: Streptococcus pneumoniae; experiment: Antimicrobial activity against Streptococcus pneumoniae isolate 1384 by agar dilution method; in short: as §1
[31] = test system: Streptococcus pneumoniae; experiment: Antimicrobial activity against Streptococcus pneumoniae isolate 24 by agar dilution method
[32] = test system: Streptococcus pneumoniae; experiment: Antimicrobial activity against Streptococcus pneumoniae isolate 3458 by agar dilution method
[33] = test system: Streptococcus pneumoniae; experiment: Antimicrobial activity against Streptococcus pneumoniae 5 by time-kill analysis
In short: as §2, with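 “12 and” for “12,”, “if” for “=”, “reduction” for “drop”, “90% and 99%” for “90%/99%/99.9%”, “also scored.” for “scored per strain.”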

[34] = test system: Streptococcus pneumoniae; experiment: Antimicrobial activity against Streptococcus pneumoniae isolate 33 by agar dilution method; in short: as §1
[35] = test system: Streptococcus pneumoniae; experiment: Antimicrobial activity against Streptococcus pneumoniae isolate 3681 by agar dilution method; in short: as §1
[36] = test system: Streptococcus pneumoniae; experiment: Antimicrobial activity against Streptococcus pneumoniae isolate 2688 by agar dilution method; in short: as §1
[37] = test system: Streptococcus pneumoniae; experiment: Antimicrobial activity against Streptococcus pneumoniae 7 by time-kill analysis; in short: as §2
[38] = test system: Streptococcus pneumoniae; experiment: Antimicrobial activity against Streptococcus pneumoniae isolate 2874 by agar dilution method; in short: as §1
[39] = test system: Streptococcus pneumoniae; experiment: Antimicrobial activity against Streptococcus pneumoniae isolate 3412 by agar dilution method; in short: as §1
[40] = test system: Streptococcus pneumoniae; experiment: Antimicrobial activity against Streptococcus pneumoniae isolate 3587 by agar dilution method
[41] = test system: Streptococcus pneumoniae; experiment: Antimicrobial activity against Streptococcus pneumoniae 9 by time-kill analysis
In short: as §2, with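 “12 and” for “12,”, “if” for “=”, “reduction” for “drop”, “90% and 99%” for “90%/99%/99.9%”, “also scored.” for “scored per strain.”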

[42] = test system: Streptococcus pneumoniae; experiment: Antimicrobial activity against Streptococcus pneumoniae 2 by time-kill analysis; in short: as §2
[43] = test system: Streptococcus pneumoniae; experiment: Antimicrobial activity against penicillin-susceptible Streptococcus pneumoniae by agar dilution method
[44] = test system: Streptococcus pneumoniae; experiment: Antimicrobial activity against Streptococcus pneumoniae isolate 1564 by agar dilution method
[45] = test system: Streptococcus pneumoniae; experiment: Antimicrobial activity against Streptococcus pneumoniae 19A by agar dilution method; in short: as §1
[46] = test system: Streptococcus pneumoniae; experiment: Antimicrobial activity against Streptococcus pneumoniae isolate 3346 by agar dilution method
[47] = test system: Streptococcus pneumoniae; experiment: Antimicrobial activity against Streptococcus pneumoniae isolate 1397 by agar dilution method; in short: as §1

Compound: COCC1=C(C(=O)O)N2C(=O)[C@@H](NC(=O)/C(=N\OC)c3csc(N)n3)[C@H]2SC1 [CEFPODOXIME]
- MIC [1]: 4 µg/mL (≈ 9.36 µM)
- MIC [2]: 2 µg/mL (≈ 4.68 µM)
- MIC [3]: 0.25 µg/mL (≈ 0.585 µM)
- MIC [4]: 4 µg/mL (≈ 9.36 µM)
- MIC [5]: 4 µg/mL (≈ 9.36 µM)
- MIC [6]: 4 µg/mL (≈ 9.36 µM)
- MIC [7]: 2 µg/mL (≈ 4.68 µM)
- MIC [8]: 2 µg/mL (≈ 4.68 µM)
- MIC [9]: 8 µg/mL (≈ 18.7 µM)
- MIC [10]: 1 µg/mL (≈ 2.34 µM)
- MIC50 [11]: 4 µg/mL (≈ 9.36 µM)
- MIC90 [11]: 8 µg/mL (≈ 18.7 µM)
- MIC [12]: 4 µg/mL (≈ 9.36 µM)
- MIC [13]: 0.03 µg/mL (≈ 0.0702 µM)
- MIC [14]: 2 µg/mL (≈ 4.68 µM)
- MIC [15]: 4 µg/mL (≈ 9.36 µM)
- MIC [16]: 2 µg/mL (≈ 4.68 µM)
- MIC [17]: 4 µg/mL (≈ 9.36 µM)
- MIC [18]: 2 µg/mL (≈ 4.68 µM)
- MIC50 [19]: 0.25 µg/mL (≈ 0.585 µM)
- MIC90 [19]: 2 µg/mL (≈ 4.68 µM)
- MIC [20]: 0.5 µg/mL (≈ 1.17 µM)
- MIC [21]: 2 µg/mL (≈ 4.68 µM)
- MIC [22]: 8 µg/mL (≈ 18.7 µM)
- MIC [23]: 4 µg/mL (≈ 9.36 µM)
- MIC [24]: 8 µg/mL (≈ 18.7 µM)
- MIC [25]: 8 µg/mL (≈ 18.7 µM)
- MIC [26]: 0.5 µg/mL (≈ 1.17 µM)
- MIC [27]: 4 µg/mL (≈ 9.36 µM)
- MIC [28]: 4 µg/mL (≈ 9.36 µM)
- MIC [29]: 8 µg/mL (≈ 18.7 µM)
- MIC [30]: 4 µg/mL (≈ 9.36 µM)
- MIC [31]: 2 µg/mL (≈ 4.68 µM)
- MIC [32]: 4 µg/mL (≈ 9.36 µM)
- MIC [33]: 8 µg/mL (≈ 18.7 µM)
- MIC [34]: 4 µg/mL (≈ 9.36 µM)
- MIC [35]: 4 µg/mL (≈ 9.36 µM)
- MIC [36]: 32 µg/mL (≈ 74.9 µM)
- MIC [37]: 4 µg/mL (≈ 9.36 µM)
- MIC [38]: 4 µg/mL (≈ 9.36 µM)
- MIC [39]: 4 µg/mL (≈ 9.36 µM)
- MIC [40]: 4 µg/mL (≈ 9.36 µM)
- MIC [41]: 0.25 µg/mL (≈ 0.585 µM)
- MIC [42]: 0.016 µg/mL (≈ 0.0374 µM)
- MIC [43]: 0.03 µg/mL (≈ 0.0702 µM)
- MIC50 [43]: 0.03 µg/mL (≈ 0.0702 µM)
- MIC90 [43]: 0.06 µg/mL (≈ 0.14 µM)
- MIC [44]: 32 µg/mL (≈ 74.9 µM)
- MIC50 [45]: 8 µg/mL (≈ 18.7 µM)
- MIC90 [45]: 8 µg/mL (≈ 18.7 µM)
- MIC [46]: 4 µg/mL (≈ 9.36 µM)
- MIC [47]: 4 µg/mL (≈ 9.36 µM)

— ChEMBL document CHEMBL1649446, “Comparative antipneumococcal activities of sulopenem and other drugs” (2009)
